Measurements published in ChEMBL document CHEMBL4732114, “Design and structural optimization of novel 2H-benzo[h]chromene derivatives that target AcrB and reverse bacterial multidrug resistance” (Eur J Med Chem, 2021).
Values after ≈ are worked out from the molar mass of the structure shown. Active and inactive are the calls of the source. The rule behind the calls is not given here.

Columns and labels:
[1] = Toxicity in multidrug-resistant Escherichia coli BW25113 assessed as growth inhibition by two-fold broth dilution method
[2] = Toxicity in multidrug-resistant Escherichia coli BW25113 harboring AcrB deletion mutant assessed as growth inhibition by two-fold broth dilution method
[3] = molecular target: T1, Multidrug efflux pump subunit AcrB (Escherichia coli (strain K12)) (UniProt P31224); test: Inhibition of AcrB in multidrug-resistant Escherichia coli BW25113 assessed as potentiation of chloramphenicol-induced antibacterial activity by measuring chloramphenicol MIC at 16 ug/ml by checkerboard titration method (reference value: 8 ug/ml); conditions: dose 16.0 µg/ml
T1 sequence (whole entry): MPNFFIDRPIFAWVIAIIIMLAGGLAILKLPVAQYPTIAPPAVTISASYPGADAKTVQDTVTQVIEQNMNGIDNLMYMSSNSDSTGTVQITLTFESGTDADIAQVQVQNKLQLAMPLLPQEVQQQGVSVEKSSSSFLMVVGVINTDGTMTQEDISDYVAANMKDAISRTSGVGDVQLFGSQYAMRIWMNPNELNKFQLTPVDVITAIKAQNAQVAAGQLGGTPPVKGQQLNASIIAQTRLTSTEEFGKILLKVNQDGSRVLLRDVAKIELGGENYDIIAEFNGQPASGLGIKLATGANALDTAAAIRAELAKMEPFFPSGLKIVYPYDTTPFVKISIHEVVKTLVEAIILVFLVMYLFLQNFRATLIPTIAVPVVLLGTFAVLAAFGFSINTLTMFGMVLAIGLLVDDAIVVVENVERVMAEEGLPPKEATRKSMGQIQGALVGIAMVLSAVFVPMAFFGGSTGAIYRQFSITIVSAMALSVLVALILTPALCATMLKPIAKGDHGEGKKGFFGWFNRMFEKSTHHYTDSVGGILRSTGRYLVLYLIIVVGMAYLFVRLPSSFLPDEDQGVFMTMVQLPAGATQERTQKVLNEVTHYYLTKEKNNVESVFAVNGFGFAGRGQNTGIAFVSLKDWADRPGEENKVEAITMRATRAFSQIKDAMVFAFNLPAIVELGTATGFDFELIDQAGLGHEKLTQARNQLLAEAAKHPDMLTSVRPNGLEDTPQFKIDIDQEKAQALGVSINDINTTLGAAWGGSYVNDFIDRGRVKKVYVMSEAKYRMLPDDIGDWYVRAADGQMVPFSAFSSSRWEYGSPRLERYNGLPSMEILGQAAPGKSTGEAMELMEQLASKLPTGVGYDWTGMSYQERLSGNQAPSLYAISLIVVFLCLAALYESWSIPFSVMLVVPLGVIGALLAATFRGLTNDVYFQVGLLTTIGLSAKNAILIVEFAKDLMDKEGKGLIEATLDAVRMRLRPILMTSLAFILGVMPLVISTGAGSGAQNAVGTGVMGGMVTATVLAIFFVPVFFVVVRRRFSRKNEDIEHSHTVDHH

[4] = molecular target: T1, Multidrug efflux pump subunit AcrB (Escherichia coli (strain K12)); test: Inhibition of AcrB in multidrug-resistant Escherichia coli BW25113 assessed as potentiation of chloramphenicol-induced antibacterial activity by measuring chloramphenicol MIC at 32 ug/ml by checkerboard titration method (reference value: 8 ug/ml); conditions: dose 32.0 µg/ml
[5] = molecular target: T1, Multidrug efflux pump subunit AcrB (Escherichia coli (strain K12)); test: Inhibition of AcrB in multidrug-resistant Escherichia coli BW25113 assessed as potentiation of chloramphenicol-induced antibacterial activity by measuring chloramphenicol MIC at 128 ug/ml by checkerboard titration method (reference value: 8 ug/ml); conditions: dose 128.0 µg/ml
[6] = molecular target: T1, Multidrug efflux pump subunit AcrB (Escherichia coli (strain K12)); test: Inhibition of AcrB in multidrug-resistant Escherichia coli BW25113 assessed as potentiation of erythromycin-induced antibacterial activity by measuring erythromycin MIC at 32 ug/ml by checkerboard titration method (reference value: 64 ug/ml); conditions: dose 32.0 µg/ml
[7] = molecular target: T1, Multidrug efflux pump subunit AcrB (Escherichia coli (strain K12)); test: Inhibition of AcrB in multidrug-resistant Escherichia coli BW25113 assessed as potentiation of erythromycin-induced antibacterial activity by measuring erythromycin MIC at 128 ug/ml by checkerboard titration method (reference value: 64 ug/ml); conditions: dose 128.0 µg/ml
[8] = molecular target: T1, Multidrug efflux pump subunit AcrB (Escherichia coli (strain K12)); test: Inhibition of AcrB in multidrug-resistant Escherichia coli BW25113 assessed as potentiation of tetraphenylphosphonium-induced antibacterial activity by measuring tetraphenylphosphonium MIC at 8 ug/ml by checkerboard titration method (reference value: 1024 ug/ml); conditions: dose 8.0 µg/ml
[9] = molecular target: T1, Multidrug efflux pump subunit AcrB (Escherichia coli (strain K12)); test: Inhibition of AcrB in multidrug-resistant Escherichia coli BW25113 assessed as potentiation of tetraphenylphosphonium-induced antibacterial activity by measuring tetraphenylphosphonium MIC at 32 ug/ml by checkerboard titration method (reference value: 1024 ug/ml); conditions: dose 32.0 µg/ml
[10] = molecular target: T1, Multidrug efflux pump subunit AcrB (Escherichia coli (strain K12)); test: Inhibition of AcrB in multidrug-resistant Escherichia coli BW25113 assessed as potentiation of tetraphenylphosphonium-induced antibacterial activity by measuring tetraphenylphosphonium MIC at 64 ug/ml by checkerboard titration method (reference value: 1024 ug/ml); conditions: dose 64.0 µg/ml
[11] = molecular target: T1, Multidrug efflux pump subunit AcrB (Escherichia coli (strain K12)); test: Inhibition of AcrB in multidrug-resistant Escherichia coli BW25113 assessed as potentiation of levofloxacin-induced antibacterial activity by measuring levofloxacin MIC at 8 ug/ml by checkerboard titration method (reference value: 0.06 ug/ml); conditions: dose 8.0 µg/ml
[12] = molecular target: T1, Multidrug efflux pump subunit AcrB (Escherichia coli (strain K12)); test: Inhibition of AcrB in Escherichia coli BW25113 assessed as reduction in glucose-induced nile red efflux at 100 uM preincubated for 15 mins followed by nile red addition and incubated for 3 hrs in shaker in presence of CCCP by fluorimetric analysis; conditions: time 3.25 hrs
Summary of the method: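 Wild-type and AcrB-deleted cells were preloaded with Nile Red, with or without compound. Fluorescence was recorded, and efflux was triggered at 100 s with 0.2% glucose. Traces were compared with the deletion-strain level. Triplicate experiments used different cell batches.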

[13] = test system: Cell membrane; test: Induction of inner membrane permeabilization in wild type Escherichia coli BW25113 assessed as perturbation of proton motive force at 128 ug/ml measured after 10 mins in presence of CCCP and glucose by Di0C2(3) probe based fluorescence assay; conditions: escherichia coli bw25113, 10 min, dose 128 µg/ml
Summary of the method: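 Cell suspensions were left untreated or exposed to 8-128 µg/mL compound for 10 min. DiOC₂(3) was then added and fluorescence followed to a plateau. Cells were re-energized with 0.5% glucose, and the rise in fluorescence was read as membrane-potential build-up. CCCP was added last to dissipate the potential.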

[14] = molecular target: T1, Multidrug efflux pump subunit AcrB (Escherichia coli (strain K12)); conditions: Escherichia coli BW25113; dose 8.0 µg/ml
[15] = molecular target: T1, Multidrug efflux pump subunit AcrB (Escherichia coli (strain K12)); conditions: Escherichia coli BW25113; dose 32.0 µg/ml
[16] = molecular target: T1, Multidrug efflux pump subunit AcrB (Escherichia coli (strain K12)); conditions: Escherichia coli BW25113; dose 64.0 µg/ml
[17] = molecular target: T1, Multidrug efflux pump subunit AcrB (Escherichia coli (strain K12)); conditions: Escherichia coli BW25113; dose 128.0 µg/ml

Compound | MIC [1] | MIC [2] | MIC [3] | MIC [4] | MIC [5] | MIC [6] | MIC [7] | MIC [8] | MIC [9] | MIC [10] | MIC [11] | inhibition [12] | Activity [13] | MIC [14] | MIC [15] | MIC [16] | MIC [17]
Cc1ccc(COc2cccc3c4c(c(-c5nnco5)cc23)CCC(C)(C)O4)cc1 | > 512 µg/mL | > 128 µg/mL | 8 µg/mL | 8 µg/mL | 2 µg/mL | 32 µg/mL | 8 µg/mL | 512 µg/mL | 512 µg/mL | 512 µg/mL | 0.03 µg/mL | Active | Not Active | 16 µg/mL (≈ 40 µM) | 16 µg/mL (≈ 40 µM) | 16 µg/mL (≈ 40 µM) | 16 µg/mL (≈ 40 µM)
CC1CN(C(=O)c2cc3c(OCc4ccc(Br)cc4)cccc3c3c2CCC(C)(C)O3)CC(C)O1 (centres undefined) | > 512 µg/mL | > 128 µg/mL | 8 µg/mL | 8 µg/mL | 8 µg/mL | 64 µg/mL | 32 µg/mL | 1020 µg/mL | 1020 µg/mL | 1020 µg/mL | 0.06 µg/mL | Active | Not Active | 16 µg/mL (≈ 29.7 µM) | 16 µg/mL (≈ 29.7 µM) | 16 µg/mL (≈ 29.7 µM) | 16 µg/mL (≈ 29.7 µM)
CNC(=O)c1ccc(COc2cccc3c4c(c(Cn5cnnn5)cc23)CCC(C)(C)O4)cc1 | > 512 µg/mL | > 128 µg/mL | 8 µg/mL | 8 µg/mL | 4 µg/mL | 64 µg/mL | 32 µg/mL | 1020 µg/mL | 1020 µg/mL | 1020 µg/mL | 0.06 µg/mL | – | Not Active | 16 µg/mL (≈ 35 µM) | 16 µg/mL (≈ 35 µM) | 16 µg/mL (≈ 35 µM) | 16 µg/mL (≈ 35 µM)
CC1(C)CCc2c(-c3nnco3)cc3c(OCc4ccc([N+](=O)[O-])cc4)cccc3c2O1 | > 512 µg/mL | > 128 µg/mL | 8 µg/mL | 8 µg/mL | 4 µg/mL | 64 µg/mL | 32 µg/mL | 1020 µg/mL | 1020 µg/mL | 1020 µg/mL | 0.06 µg/mL | Active | Not Active | 16 µg/mL (≈ 37.1 µM) | 16 µg/mL (≈ 37.1 µM) | 16 µg/mL (≈ 37.1 µM) | 16 µg/mL (≈ 37.1 µM)
C=CC(=O)Nc1ccc(COc2cccc3c4c(c(C(=O)N5CCOCC5)cc23)CCC(C)(C)O4)cc1 | > 512 µg/mL | > 128 µg/mL | 4 µg/mL | 4 µg/mL | 2 µg/mL | 16 µg/mL | 8 µg/mL | 512 µg/mL | 256 µg/mL | 128 µg/mL | 0.06 µg/mL | Active | Not Active | 16 µg/mL (≈ 32 µM) | 16 µg/mL (≈ 32 µM) | 16 µg/mL (≈ 32 µM) | 16 µg/mL (≈ 32 µM)
